Source: ChEMBL document CHEMBL1156789, “Design and synthesis of 5,5'-disubstituted aminohydantoins as potent and selective human beta-secretase (BACE1) inhibitors” (J Med Chem, 2010)

Legend:
[1] = Inhibition of pepsin by FRET based peptide cleavage assay
Cathepsin D [2] = target: T1, Cathepsin D (Homo sapiens, UniProt P07339); assay: Inhibition of human cathepsin D by FRET based peptide cleavage assay
Renin = target: T2, Renin (Homo sapiens, UniProt P00797); assay: Inhibition of human recombinant renin by FRET based peptide cleavage assay
T2 sequence (P00797 whole entry): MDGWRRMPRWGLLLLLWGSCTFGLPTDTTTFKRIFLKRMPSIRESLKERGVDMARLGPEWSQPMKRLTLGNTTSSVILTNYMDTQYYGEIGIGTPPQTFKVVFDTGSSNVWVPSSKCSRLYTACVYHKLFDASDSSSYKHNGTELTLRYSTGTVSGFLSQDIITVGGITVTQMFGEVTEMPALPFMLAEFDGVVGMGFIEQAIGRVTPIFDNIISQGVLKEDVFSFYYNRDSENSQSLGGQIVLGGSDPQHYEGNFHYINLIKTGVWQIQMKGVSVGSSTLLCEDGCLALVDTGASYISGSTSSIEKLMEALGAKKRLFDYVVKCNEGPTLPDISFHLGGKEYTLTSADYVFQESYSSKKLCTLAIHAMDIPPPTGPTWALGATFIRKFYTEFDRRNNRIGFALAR

Beta-secretase 2 = target: T3, Beta-secretase 2 (Homo sapiens, UniProt Q9Y5Z0); assay: Inhibition of human BACE2 by FRET based peptide cleavage assay
T3 sequence (Q9Y5Z0 whole entry): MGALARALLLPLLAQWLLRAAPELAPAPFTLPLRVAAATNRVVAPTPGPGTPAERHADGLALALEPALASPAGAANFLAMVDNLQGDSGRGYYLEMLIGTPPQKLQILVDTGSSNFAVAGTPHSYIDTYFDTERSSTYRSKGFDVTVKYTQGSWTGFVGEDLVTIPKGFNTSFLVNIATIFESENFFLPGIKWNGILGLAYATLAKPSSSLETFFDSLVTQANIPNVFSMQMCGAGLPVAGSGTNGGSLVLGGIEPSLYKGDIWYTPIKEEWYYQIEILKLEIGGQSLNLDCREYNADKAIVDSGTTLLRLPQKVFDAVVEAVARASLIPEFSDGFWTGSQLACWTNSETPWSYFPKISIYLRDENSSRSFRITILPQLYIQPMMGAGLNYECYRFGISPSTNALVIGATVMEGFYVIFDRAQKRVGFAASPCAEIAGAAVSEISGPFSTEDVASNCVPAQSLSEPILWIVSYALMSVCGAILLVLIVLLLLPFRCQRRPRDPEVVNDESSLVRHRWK

[3] = Dissociation constant, pKa of the compound; assay type: physicochemical
Beta-secretase 1 [4] = target: T4, Beta-secretase 1 (Homo sapiens, UniProt P56817); assay: Inhibition of human BACE1 by FRET based peptide cleavage assay
Beta-secretase 1 [5] = target: T4, Beta-secretase 1; assay: Inhibition of BACE1 expressed in CHOK1 cells coexpressing human recombinant wild type APP assessed as blockade of amyloid beta production by ELISA; assay type: cell-based, CHO-K1
[6] = target: T5, Beta-secretase 2 (Homo sapiens) (UniProt Q9Y5Z0); conditions: 25 uM
T5 sequence (whole entry): T3 sequence (Q9Y5Z0 whole entry)

Cathepsin D [7] = target: T1, Cathepsin D; assay: Inhibition of human cathepsin D at 100 uM by FRET based peptide cleavage assay
Homo sapiens = organism: Homo sapiens; assay: Selectivity for human BACE1 over human BACE2
Mus musculus = assay: Reduction in amyloid beta 40 level in Tg2576 mouse plasma at 100 mg/kg, po after 8 hrs; assay type: functional; set-up: scale not given: the % may be the effect or the level left
Method in brief: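 Tg2576 mice received a single acute oral dose. Plasma Aβ40 was measured 8 h after dosing.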

T4 sequence (P56817 whole entry): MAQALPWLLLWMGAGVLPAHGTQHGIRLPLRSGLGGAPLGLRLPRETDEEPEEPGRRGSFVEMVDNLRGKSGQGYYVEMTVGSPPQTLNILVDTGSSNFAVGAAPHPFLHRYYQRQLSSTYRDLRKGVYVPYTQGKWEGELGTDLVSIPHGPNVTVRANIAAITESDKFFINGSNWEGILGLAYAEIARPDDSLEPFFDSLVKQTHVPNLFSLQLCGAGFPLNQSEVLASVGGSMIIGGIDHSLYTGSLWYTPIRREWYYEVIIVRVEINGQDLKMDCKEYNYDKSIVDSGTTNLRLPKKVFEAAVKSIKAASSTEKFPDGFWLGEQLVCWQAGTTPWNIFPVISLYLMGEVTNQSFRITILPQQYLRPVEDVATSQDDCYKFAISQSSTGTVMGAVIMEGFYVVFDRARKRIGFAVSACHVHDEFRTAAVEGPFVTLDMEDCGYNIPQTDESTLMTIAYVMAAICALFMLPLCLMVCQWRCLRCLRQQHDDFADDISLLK
T1 sequence (P07339 65-162 limits assumed): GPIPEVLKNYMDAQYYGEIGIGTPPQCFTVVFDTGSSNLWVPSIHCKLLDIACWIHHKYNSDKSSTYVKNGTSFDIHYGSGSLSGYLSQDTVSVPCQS
T1 sequence (P07339 169-412 limits assumed): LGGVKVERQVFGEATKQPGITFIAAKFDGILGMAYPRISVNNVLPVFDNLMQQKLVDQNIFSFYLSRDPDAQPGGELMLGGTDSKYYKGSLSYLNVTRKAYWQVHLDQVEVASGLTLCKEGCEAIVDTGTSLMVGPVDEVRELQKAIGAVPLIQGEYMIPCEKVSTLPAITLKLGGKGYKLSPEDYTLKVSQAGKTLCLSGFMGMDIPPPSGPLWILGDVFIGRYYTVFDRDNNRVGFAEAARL

Compound	IC50 (Cathepsin D [2])	IC50 (Beta-secretase 2)	IC50 (Beta-secretase 1 [4])	EC50 (Beta-secretase 1 [5])	other results
NC1=NC(c2ccccc2)(c2ccccc2)C2=NCCCN12	–	–	–	–	pKa [3]: 7.6
COc1ccc(C2(c3cccc(-c4cccnc4)c3)N=C(N)N(C)C2=O)cc1OC (configuration not stated)	23.1 µM	–	–	–	–
CCOc1ccc(C2(C34CC5CC(CC(C5)C3)C4)N=C(N)N(C)C2=O)cc1 (configuration not stated)	11.5 µM	2530 nM	–	–	–
COc1ccc(-c2cccc(C3(c4ccc(OC(F)(F)F)cc4)N=C(N)N(C)C3=O)c2)cn1 (configuration not stated)	4.43 µM	2510 nM	–	–	–
CN1C(=O)[C@@](c2ccc(OC(F)(F)F)cc2)(c2ccc(F)c(-c3cncnc3)c2)N=C1N	2.33 µM	7540 nM	–	–	–
CN1C(=O)[C@](c2ccc(OC(F)(F)F)cc2)(c2ccc(F)c(-c3cncnc3)c2)N=C1N	11.6 µM	9970 nM	–	–	–
COc1ccc([C@@]2(C34CC5CC(CC(C5)C3)C4)N=C(N)N(C)C2=O)cc1	20.8 µM	–	–	–	inhibition [6]: 50%
COc1ncccc1-c1cccc(C2(c3ccc(OC(F)(F)F)cc3)N=C(N)N(C)C2=O)c1 (configuration not stated)	2.05 µM	5990 nM	520 nM	2570 nM	–
COc1ccc(C2(c3ccccc3)N=C(N)N(C)C2=O)cc1 (configuration not stated)	–	1720 nM	3100 nM	3350 nM	inhibition (Cathepsin D [7]): 3%
CN1C(=O)C(c2cccc(-c3cccnc3)c2)(c2ccc3c(c2)OCO3)N=C1N (configuration not stated)	21.4 µM	540 nM	–	–	–
NC1=NC(c2ccccc2)(c2ccccc2)C(=O)N1	–	87200 nM	–	23500 nM	inhibition (Cathepsin D [7]): 13%
COc1ccc(C2(C34CC5CC(CC(C5)C3)C4)N=C(N)N(C)C2=O)cc1C (configuration not stated)	11.1 µM	6290 nM	–	–	IC50 [1]: 15 µM; IC50 (Renin): 59.5 µM
CCN1C(=O)C(c2ccccc2)(c2ccccc2)N=C1N	–	5160 nM	–	8130 nM	inhibition (Cathepsin D [7]): 33%
CN1C(=O)C(c2ccc(OC(F)(F)F)cc2)(C23CC4CC(CC(C4)C2)C3)N=C1N (configuration not stated)	6.22 µM	3870 nM	–	–	–
CN1C(=O)C(c2ccccc2)(c2ccc(Cl)cc2)N=C1N (configuration not stated)	38.2 µM	1840 nM	2250 nM	2130 nM	–
COc1ccc(C2(c3cccc(-c4cccnc4)c3)N=C(N)N(C)C2=O)cc1C (configuration not stated)	–	–	–	–	IC50 [1]: 19.6 µM; IC50 (Renin): 93.4 µM

Compound	IC50 (Cathepsin D [2])	IC50 (Beta-secretase 2)	IC50 (Beta-secretase 1 [4])	EC50 (Beta-secretase 1 [5])	other results
CCCCOc1ccc(C2(C34CC5CC(CC(C5)C3)C4)N=C(N)N(C)C2=O)cc1 (configuration not stated)	8.4 µM	5550 nM	–	–	–
COc1ccc(C2(c3cccc(-c4cccnc4)c3)N=C(N)N(C)C2=O)cc1OC(C)C (configuration not stated)	12.2 µM	1840 nM	60 nM	870 nM	–
COc1ccc(C2(c3ccc(F)c(-c4cncnc4)c3)N=C(N)N(C)C2=O)cc1C (configuration not stated)	6.7 µM	2800 nM	–	–	IC50 [1]: 35.3 µM; IC50 (Renin): 57.6 µM
CN1C(=O)C(c2ccccc2)(c2ccccc2)N=C1N	–	–	–	–	IC50 [1]: 11.1 µM; inhibition (Cathepsin D [7]): 36%; IC50 (Renin): 9.6 µM; pKa [3]: 5.7
COc1ccc(C2(c3cccc(-c4cccnc4F)c3)N=C(N)N(C)C2=O)cc1C (configuration not stated)	–	–	–	110 nM	–
CCc1cc(C2(C34CC5CC(CC(C5)C3)C4)N=C(N)N(C)C2=O)ccc1OC (configuration not stated)	14.1 µM	4330 nM	280 nM	760 nM	Ratio IC50 (Homo sapiens): 20
COc1ccc(C2(c3ccc(C#N)c(-c4cccnc4)c3)N=C(N)N(C)C2=O)cc1C (configuration not stated)	2.19 µM	2320 nM	630 nM	1750 nM	–
COc1ccc([C@@]2(c3ccc(F)c(-c4cccnc4F)c3)N=C(N)N(C)C2=O)cc1C	0.82 µM	810 nM	–	–	Activity (Mus musculus): 69%
CN1C(=O)C(c2ccc(OC(F)(F)F)cc2)(c2ccc(F)c(-c3cncnc3)c2)N=C1N (configuration not stated)	4.18 µM	9690 nM	–	–	–
CN1C(=O)C(c2cccc(-c3cccnc3)c2)(c2ccc3c(c2)CCO3)N=C1N (configuration not stated)	23.9 µM	1130 nM	–	–	–
COc1ccc(C2(C34CC5CC(CC(C5)C3)C4)N=C(N)N(C)C2=O)cc1OC (configuration not stated)	36.6 µM	9590 nM	270 nM	190 nM	Ratio IC50 (Homo sapiens): 20
CN1C(=O)C(c2ccc(OC(F)(F)F)cc2)(c2cccc(-c3cncnc3)c2F)N=C1N (configuration not stated)	26.2 µM	5040 nM	1360 nM	2830 nM	–
COc1ccc([C@]2(C34CC5CC(CC(C5)C3)C4)N=C(N)N(C)C2=O)cc1C	9.21 µM	4020 nM	–	–	–
COc1ccc([C@]2(c3ccc(F)c(-c4cccnc4F)c3)N=C(N)N(C)C2=O)cc1C	2.71 µM	1640 nM	–	–	–
COc1ccc([C@@]2(C34CC5CC(CC(C5)C3)C4)N=C(N)N(C)C2=O)cc1C	13.1 µM	73600 nM	–	–	–
COc1ccc(C2(c3ccc(F)c(-c4cccnc4F)c3)N=C(N)N(C)C2=O)cc1C (configuration not stated)	2.41 µM	1840 nM	–	–	IC50 [1]: 66.3 µM; IC50 (Renin): 23.2 µM

More lines, in order of falling IC50 (Beta-secretase 2), values ahead:

IC50 (Cathepsin D [2])	IC50 (Beta-secretase 2)	IC50 (Beta-secretase 1 [4])	EC50 (Beta-secretase 1 [5])	Compound	other results
14.3 µM	1590 nM	–	–	COc1ccc(C2(c3cccc(-c4cncnc4)c3)N=C(N)N(C)C2=O)cc1C (configuration not stated)	IC50 [1]: 33.3 µM; IC50 (Renin): 42.3 µM
8.55 µM	1260 nM	320 nM	–	CN1C(=O)C(c2ccc(OC(F)(F)F)cc2)(c2cc(F)cc(-c3cncnc3)c2)N=C1N (configuration not stated)	IC50 [1]: 35.1 µM; IC50 (Renin): 13.8 µM
–	1190 nM	3470 nM	5900 nM	COc1cccc(C2(c3ccccc3)N=C(N)N(C)C2=O)c1 (configuration not stated)	inhibition (Cathepsin D [7]): 46%
3.51 µM	1000 nM	–	–	COc1ccc(C2(c3cccc(-c4cccnc4)c3)N=C(N)N(C)C2=O)cc1C(F)(F)F (configuration not stated)	–
1.87 µM	960 nM	–	–	COc1ccc(C2(c3cccc(-c4cccnc4)c3)N=C(N)N(C)C2=O)cc1C1CCCC1 (configuration not stated)	–
2.47 µM	960 nM	–	–	COc1ccc(C2(c3ccc(C)c(-c4cccnc4)c3)N=C(N)N(C)C2=O)cc1C (configuration not stated)	–
27.3 µM	830 nM	–	–	CN1C(=O)C(c2ccccc2)(C23CC4CC(CC(C4)C2)C3)N=C1N (configuration not stated)	–
15.3 µM	680 nM	–	–	COc1ccc(C2(C34CC5CC(CC(C5)C3)C4)N=C(N)N(C)C2=O)cc1 (configuration not stated)	IC50 [1]: 14.4 µM; IC50 (Renin): 53.3 µM
10.3 µM	600 nM	50 nM	520 nM	CCOc1cc(C2(c3cccc(-c4cccnc4)c3)N=C(N)N(C)C2=O)ccc1OC (configuration not stated)	–
6.28 µM	560 nM	–	–	COc1ccc(C2(c3cccc(-c4cccnc4)c3)N=C(N)N(C)C2=O)cc1Cl (configuration not stated)	–
7.3 µM	550 nM	150 nM	4500 nM	COc1ccc(C2(c3cccc(-c4cccnc4)c3)N=C(N)N(C)C2=O)cc1C#N (configuration not stated)	–
5.2 µM	520 nM	50 nM	420 nM	COc1ccc(C2(c3cccc(-c4cccnc4)c3)N=C(N)N(C)C2=O)cc1F (configuration not stated)	–
10.9 µM	500 nM	–	–	CN1C(=O)C(c2cccc(-c3cccnc3)c2)(c2ccc3c(c2)OCCO3)N=C1N (configuration not stated)	–
69.2 µM	420 nM	2500 nM	6970 nM	CN1C(=O)C(c2ccccc2)(c2cccc(Cl)c2)N=C1N (configuration not stated)	–
8.3 µM	300 nM	–	–	COc1ccc(C2(c3cccc(-c4cccnc4)c3)N=C(N)N(C)C2=O)cc1OC1CCCC1 (configuration not stated)	–
13.4 µM	230 nM	–	–	COc1ccc([C@]2(C34CC5CC(CC(C5)C3)C4)N=C(N)N(C)C2=O)cc1	–
10.1 µM	200 nM	50 nM	680 nM	CCCOc1cc(C2(c3cccc(-c4cccnc4)c3)N=C(N)N(C)C2=O)ccc1OC (configuration not stated)	–
8.18 µM	170 nM	50 nM	670 nM	CCCCOc1cc(C2(c3cccc(-c4cccnc4)c3)N=C(N)N(C)C2=O)ccc1OC (configuration not stated)	–
